Screening data from PubChem BioAssay.
PAFAH1B2 inh: inhibitors of human PAFAH1B2 | recombinant PAFAH1B2, FP-rhodamine activity probe, fluorescence polarization | P68402 | 340,000 compounds, 1.2% hits | inhibition, % at 3.39 µM;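 active means inhibition above the mean of all tested compounds plus 3 SD, cut at about 24% in these data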
Target sequence (P68402 whole entry, looked up): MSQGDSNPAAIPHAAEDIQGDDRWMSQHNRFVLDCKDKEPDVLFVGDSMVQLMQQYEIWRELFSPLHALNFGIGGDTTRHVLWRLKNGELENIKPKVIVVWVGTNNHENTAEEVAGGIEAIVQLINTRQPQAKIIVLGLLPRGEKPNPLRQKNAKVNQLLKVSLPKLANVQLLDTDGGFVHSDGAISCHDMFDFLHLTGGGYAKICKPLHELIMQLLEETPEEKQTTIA
ASAP1 GAP inh: inhibitors of human ASAP1 ArfGAP activity. ASAP1-stimulated ARF1 GTP hydrolysis, GDP FP detection. Q9ULH1. inhibition, % at 16.5 µM. 360,000 compounds, 0.19% hits. AID 624377; in the data active means inhibition above about 25%
pPAFAH FP inh: inhibitors of human plasma PAF acetylhydrolase (pPAFAH) | Q13093 | recombinant pPAFAH, FP-rhodamine probe fluorescence polarization | inhibition, % at 3.39 µM | 330,000 compounds, 1.5% hits | AID 463082;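 active means inhibition above the mean inhibition across the screen plus 3 SD, cut at about 25% in these data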;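 further: inhibitors block binding of the rhodamine activity-based probe so polarization drops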
ARFGAP1 inh: inhibitors of rat ARFGAP1; Q62848; Arfgap1-stimulated ARF1 GTP hydrolysis, GDP FP detection; inhibition, % at 16.5 µM; 360,000 compounds, 0.26% hits; AID 651572;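 active means inhibition above a per-plate limit, mean inhibition of low control wells plus 3 SD, cut at about 25% in these data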
Target sequence (Q62848 1-136 limits assumed): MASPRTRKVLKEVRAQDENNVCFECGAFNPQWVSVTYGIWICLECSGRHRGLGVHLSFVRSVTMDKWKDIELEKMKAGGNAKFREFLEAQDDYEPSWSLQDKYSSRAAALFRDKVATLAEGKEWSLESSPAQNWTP
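Material: truncated rat Arfgap1 GAP domain; Incubation: compound-enzyme preincubation 20 min, reaction 120 min, detection 60 min, 25 °C; Read-out: percent inhibition of Arfgap1-stimulated GTP hydrolysis; Technique: FP, GDP Alexa 633 tracer displaced from anti-GDP antibody, 620/688 nm; Controls: No-Arfgap1 wells (100%) versus DMSO full-reaction wells (0%); Replication: single well per compound.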
PAFAH1B3 inh: blocks human PAF acetylhydrolase 1B catalytic subunit 3; inhibition, % at 3.39 µM; 340,000 compounds, 0.28% hits; recombinant PAFAH1B3, FP-rhodamine probe, fluorescence polarization; Q15102;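 active means inhibition above the screen-wide average of all tested compounds plus 3 SD, cut at about 25% in these data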
Target sequence (Q15102 whole entry, looked up): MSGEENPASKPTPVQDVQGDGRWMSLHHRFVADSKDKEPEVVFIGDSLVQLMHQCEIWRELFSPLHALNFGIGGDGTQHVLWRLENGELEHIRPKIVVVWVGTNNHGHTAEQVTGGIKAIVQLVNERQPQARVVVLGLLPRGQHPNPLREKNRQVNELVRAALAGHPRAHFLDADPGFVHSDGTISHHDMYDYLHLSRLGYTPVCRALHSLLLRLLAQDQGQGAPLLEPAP
PAFAH2 inh: inhibitors of human PAFAH2 | recombinant PAFAH2, FP-rhodamine activity probe, fluorescence polarization | inhibition, % at 3.39 µM | 340,000 compounds, 0.99% hits;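 active means inhibition above the mean over all tested compounds plus 3 SD, cut at about 30% in these data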;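 further: inhibitors block probe labeling of enzyme so polarization drops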
Hits are given with their value; i = inactive; nt = not tested or not shown. An excerpt weighted towards active compounds, which were near 2.7% of everything screened.

SMILES	PAFAH1B2 inh	ASAP1 GAP inh	pPAFAH FP inh	ARFGAP1 inh	PAFAH1B3 inh	PAFAH2 inh
CC(NC(=O)COC(=O)c1ccc(Br)o1)c1ccccc1 (stereo not drawn)	i	i	nt	i	i	i
O=C(COC(=O)C12CC3CC(CC(C3)C1)C2)NNC(=O)c1ccccc1	40	i	i	i	i	i
C=CCn1c(SC2CCOC2=O)nc2sc(CC)cc2c1=O (stereo not drawn)	i	i	27.4	i	i	i
CCCCC1=CC2=CC(=O)C(C)(OC(=O)c3ccc(Cl)nc3)C(=O)C2=CO1 (stereo not drawn)	nt	nt	53.5	nt	nt	nt
O=C(COc1ccc(S(=O)(=O)NC2CCCCC2)cc1)N1CCN(c2cccc(Cl)c2)CC1	i	i	27.9	i	i	i
O=[N+]([O-])c1cccc(C(=Nc2cccc(Cl)c2)NO)c1	i	i	i	i	i	i
O=C(CCN1C(=O)/C(=C\C=C\c2ccccc2)SC1=S)Nc1ccccc1C(=O)O	i	i	29.8	i	i	i
CC1(OC(=O)c2cnc3ccccc3n2)C(=O)C=C2C=C(c3ccc(C#N)cc3)OC=C2C1=O (stereo not drawn)	nt	nt	i	nt	nt	nt
O=S(=O)(c1ccc(F)cc1)N1CCN(C(=S)NCc2ccccc2)CC1	i	i	i	i	i	i
COc1cccc(NC(=O)N(C)C[C@H]2OCc3ccccc3-c3c(n(C)c4ccccc34)C(=O)N([C@H](C)CO)C[C@H]2C)c1	nt	i	nt	i	nt	nt
CCOc1ccc(C(=O)Nc2cccc(-c3ccc(N4CCOCC4)nn3)c2)cc1OCC	i	i	i	i	i	i
O=C1C=CC(=O)c2c(O)c(N3CCN(CCOCCO)CC3)c(Br)c(O)c21	44	i	nt	i	62	59
O=c1cc2c(=O)oc3cc(O)c(O)oc3c2c(O)c1O	30	i	nt	i	79	62
Cn1c(=O)c(C#N)c(-c2ccc(F)cc2)c2cc(C(=O)c3cc(Cl)cc(Cl)c3O)cnc21	i	i	26.2	i	i	i
CCN(CC(=O)Nc1ccc(OC)cc1)C(=O)c1ccc2[nH]c3c(c2c1)CC(C)CC3 (stereo not drawn)	27	i	i	i	i	i
Cc1cc(C(=O)OCC(=O)N2CCC(c3ccccc3)=N2)ccc1[N+](=O)[O-]	i	i	i	i	i	i
O=C(O)COc1ccccc1/C=N/NC(=O)CN1CCN(S(=O)(=O)c2ccc(Br)cc2)CC1	27	i	i	i	i	i
CCCCc1c(-c2ccccc2OC)ncn1C1CCCCC1	nt	i	nt	i	nt	nt
CC(=O)Nc1ccc(-c2ccc3nnc(C)n3n2)cc1	i	i	i	i	i	i
CCCCCCCCN1C(=O)[C@@H](CC(=O)NCCCN2CCCC2=O)C[C@@]2(C(=O)OC)C1=C[C@H](C(C)(C)C)O[C@@H]2C	nt	i	nt	i	nt	nt
CN1CCCCC(NC(=O)c2cccc(F)c2)C1=O (stereo not drawn)	nt	i	nt	i	nt	nt
O=C(CSc1nc2ccccc2n1CCc1ccccc1)N1CCOCC1	i	i	i	i	i	i
COC(=O)C1=C(C)N(C)C(=NCc2ccc(OC)cc2)NC1c1cccc(Cl)c1 (stereo not drawn)	nt	i	nt	i	nt	nt
O=C(NN=Cc1ccc2c(c1)OCO2)C1CC1	i	i	nt	i	i	i
O=C1c2ccccc2-c2onc3ccc(NCCCn4ccnc4)c1c23	nt	nt	105	nt	nt	nt
SMILES	PAFAH1B2 inh	ASAP1 GAP inh	pPAFAH FP inh	ARFGAP1 inh	PAFAH1B3 inh	PAFAH2 inh
COc1ccc(C(=O)NC(=O)COC(=O)c2ccc3ncsc3c2)cc1	nt	nt	i	nt	nt	nt
Cc1cccc(C)c1NC(=O)C(c1ccc(C(F)(F)F)cc1)n1c(=O)c(-c2cc3ccccc3[nH]2)nc2ccccc21 (stereo not drawn)	nt	i	nt	i	nt	nt
COc1ccccc1NS(=O)(=O)c1ccc(NC(C)=O)cc1	i	i	i	i	i	i
S=C1NCCOc2ccccc21	nt	i	nt	i	nt	nt
O=C(C(=O)N1CCC(CNS(=O)(=O)c2ccc(C(F)(F)F)cc2)CC1)c1cc2ccccc2o1	nt	i	nt	i	nt	nt
CCCC(=O)OC[C@H]1CN(C2CCCC2)S(=O)(=O)c2c(Oc3ccc(F)cc3OC)cccc2O1	nt	i	nt	i	nt	nt
CCN1C(=O)N(C)C2(c3ccccc3)N(C)C(=O)N(C)C12c1ccccc1 (stereo not drawn)	38.4	i	i	i	i	i
CC1(O)C(=O)C=C2C=C(c3ccsc3)OC=C2C1=O (stereo not drawn)	nt	nt	42.2	nt	nt	nt
COCCNC(=O)C1(C)CCCN(CC(=O)c2ccc(OC)cc2)C1 (stereo not drawn)	nt	i	nt	i	nt	nt
CCN=C1NC(c2ccc(F)cc2)C(C(=O)OC)=C(C)N1Cc1cccc(C(F)(F)F)c1 (stereo not drawn)	nt	i	nt	i	nt	nt
COc1cccc(/C=C/C(=O)OCC(=O)NC2CCCC2)c1	nt	i	nt	i	nt	nt
O=C1C(Nc2cccc(O)c2)=C(N2CCCCC2)C(=O)c2ccccc21	25	i	i	i	66	60
CC(C)(C)OC(=O)NCCCC1=CC2=CC(=O)C(C)(OC(=O)C3CCCC3)C(=O)C2=CO1 (stereo not drawn)	nt	nt	41.3	nt	nt	nt
Cc1ccc(S(=O)(=O)NCCC(=O)Nc2ccc(Cl)c(Cl)c2)cc1C	25.1	i	i	i	i	i
Cc1cc(C)c2c(ccc3ccccc32)n1	i	i	nt	i	i	i
COC(=O)CNC(c1ccccc1)c1cc(C)ccc1NC(=O)CNC(=O)OCc1ccccc1 (stereo not drawn)	i	i	29.8	i	i	i
CSCCC(NS(=O)(=O)c1ccc(Cl)cc1)C(=O)OCc1cccc(Cl)c1 (stereo not drawn)	33	i	i	i	i	i
O=C(NCc1ccccn1)c1cccc(S(=O)(=O)N2CCCCC2)c1	i	i	i	i	i	i
COc1ccc(OC)c2[nH]c(C(=O)N/N=C/c3ccccc3O)cc12	34	i	i	i	42	30
COc1cc(/C=C/C(=O)OCC(=O)NC2CCCCCCC2)ccc1O	i	i	27	i	i	76
CCN(C(=O)COC(=O)C(C)(C)Oc1ccc(Cl)cc1)c1c(N)n(Cc2ccccc2)c(=O)[nH]c1=O	i	i	nt	i	i	i
O=C(CNS(=O)(=O)c1ccc(Br)s1)N1CCN(c2ncccn2)CC1	25	i	nt	i	i	i
Nc1[nH]c(C(=O)c2ccccc2)c(-c2ccc(Cl)cc2)c1C(=O)c1c[nH]c2cc(F)ccc12	nt	i	nt	i	nt	nt
CC(C)(C)[C@H]1COC(=O)[C@@H](Cc2ccc(F)cc2)CC/C=C/C[C@@H](CC(=O)N[C@@H](CO)Cc2ccccc2)C(=O)N1	27.3	i	i	i	i	i
O=C(OCC(=O)N1CCC(c2ccccc2)=N1)c1ccc([N+](=O)[O-])s1	i	i	25.3	i	i	i
Cn1cccc1/C=N\NC(=O)C1COc2ccc(C(C)(C)C)cc2O1 (stereo not drawn)	i	i	i	i	i	i
